Calls of active or inactive are those of the source.
Assays:
[1] = test system: Staphylococcus epidermidis; assay: Antimicrobial activity against Staphylococcus epidermidis ATCC 12228 after 24 hrs by broth microdilution method; format: functional; details: ATCC 12228, 24 h
Outline: (§1)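 Microplate broth microdilution with a serial dilution series of compounds, using chloramphenicol as the antibacterial control. Bacterial plates were incubated at 35 °C for 24 h.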

Proteus mirabilis = assay: Antimicrobial activity against Proteus mirabilis ATCC 25933 after 24 hrs by broth microdilution method; format: functional; outline: as §1
Nannizzia gypsea = assay: Antifungal activity against Microsporum gypseum after 48 hrs by broth microdilution method; format: functional
Outline: (§2)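 Broth microdilution against filamentous fungi with serially diluted compounds. Amphotericin B (fungicidal) and fluconazole (fungistatic) were run as controls. Plates were incubated at 30 °C for 48 h.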

Cryptococcus neoformans = assay: Antifungal activity against Cryptococcus neoformans ATCC 90012 after 24 hrs by broth microdilution method; format: functional
Outline: (§3)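 Broth microdilution in microplates with a serial dilution series of compounds. Amphotericin B served as the fungicidal control and fluconazole as the fungistatic control. Yeast plates were incubated at 37 °C for 24 h.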

Escherichia coli = assay: Antimicrobial activity against Escherichia coli ATCC 25922 after 24 hrs by broth microdilution method; format: functional; outline: as §1
[2] = Cytotoxicity against human PBMC after 48 hrs by MTT assay; format: cell-based; details: PBMC (peripheral blood mononuclear cells)
Outline: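 Normal human PBMC from healthy volunteers were isolated by Ficoll-Hypaque density gradient and seeded at 2.4 × 10⁶ cells/mL. Compounds were added at 100 to 0.06 and cells held 48 h at 37 °C, 5% CO₂. MTT was then added for 4 h, formazan dissolved in DMSO and A560 read. Untreated cells were taken as 100% viability. CC50 was obtained by linear regression.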

Nakaseomyces glabratus = assay: Antifungal activity against Candida glabrata ATCC 90030 after 24 hrs by broth microdilution method; format: functional; outline: as §3
Staphylococcus aureus [3] = assay: Ratio of MIC100 for chloramphenicol to MIC100 of compound for Staphylococcus aureus ATCC 6538 after 24 hrs by broth microdilution method; format: functional
Trichophyton tonsurans = assay: Antifungal activity against Trichophyton tonsurans after 48 hrs by broth microdilution method; format: functional; outline: as §2
Staphylococcus aureus [4] = assay: Antimicrobial activity against Staphylococcus aureus ATCC 6538 after 24 hrs by broth microdilution method; format: functional; details: ATCC 6538, 24 h; outline: as §1
Pseudomonas aeruginosa = assay: Antimicrobial activity against Pseudomonas aeruginosa ATCC 9027 after 24 hrs by broth microdilution method; format: functional; outline: as §1
Bacillus cereus = assay: Antimicrobial activity against Bacillus cereus ATCC 11778 after 24 hrs by broth microdilution method; format: functional; details: ATCC 11778, 24 h; outline: as §1
[5] = test system: Staphylococcus epidermidis; assay: Ratio of MIC100 for chloramphenicol to MIC100 of compound for Staphylococcus epidermidis ATCC 12228 after 24 hrs by broth microdilution method; format: functional
Candida parapsilosis = assay: Antifungal activity against Candida parapsilosis ATCC 69548 after 24 hrs by broth microdilution method; format: functional; outline: as §3
Salmonella typhimurium = assay: Antimicrobial activity against Salmonella typhimurium ATCC 14028 after 24 hrs by broth microdilution method; format: functional; details: Salmonella enterica subsp. enterica serovar Typhimurium; outline: as §1
Candida albicans = assay: Antifungal activity against Candida albicans ATCC 09548 after 24 hrs by broth microdilution method; format: functional; outline: as §3
Pichia kudriavzevii = assay: Antifungal activity against Candida krusei ATCC 6258 after 24 hrs by broth microdilution method; format: functional; outline: as §3
Candida tropicalis = assay: Antifungal activity against Candida tropicalis ATCC 750 after 24 hrs by broth microdilution method; format: functional; outline: as §3

CC(C)=CCC[C@]1(C)[C@@H](CC=C(C)C)C[C@@]2(CC=C(C)C)C(=O)C(C(=O)c3ccc(OS(=O)(=O)c4ccc(C)cc4)c(OS(=O)(=O)c4ccc(C)cc4)c3)=C(O)[C@]1(CC=C(C)C)C2=O
inactive: MIC100 (Proteus mirabilis) | MIC50 (Nannizzia gypsea) | MIC100 (Nannizzia gypsea) | MIC100 (Cryptococcus neoformans) | MIC50 (Escherichia coli) | MIC100 (Escherichia coli) | MIC50 (Nakaseomyces glabratus) | MIC100 (Nakaseomyces glabratus) | MIC50 (Trichophyton tonsurans) | MIC100 (Trichophyton tonsurans) | MIC50 (Pseudomonas aeruginosa) | MIC100 (Pseudomonas aeruginosa) | MIC50 (Candida parapsilosis) | MIC100 (Candida parapsilosis) | MIC50 (Salmonella typhimurium) | MIC50 (Candida albicans) | MIC100 (Candida albicans) | MIC50 (Pichia kudriavzevii) | MIC100 (Pichia kudriavzevii) | MIC50 (Candida tropicalis) | MIC100 (Candida tropicalis)
43.9 µM: MIC50 (Cryptococcus neoformans; ATCC 90012, 24 h)
43 µM: MIC50 (Staphylococcus aureus [4]; read-out: MIC50)
4.39: Ratio (Staphylococcus aureus [3])
> 113 µM: CC50 at 48 h [2]
21.9 µM: MIC (Bacillus cereus; read-out: MIC100)
171 µM: MIC50 (Bacillus cereus)
2740 µM: MIC50 [1]
3.5: Ratio [5]
2.74 µM: MIC (Staphylococcus aureus [4]; read-out: MIC100)
